Key:
Type in all cases: functional
SK-OV-3 = test: Antiproliferative activity against human SKOV3 cells after 48 hrs by sulforhodamine B assay; details: SK-OV-3, 48 h
Summary of the method: (§1)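 Cells grown in RPMI 1640 with 5% FBS and 2 mM L-glutamine, plated at 5000–40,000 cells/well and preincubated 24 h at 37 °C, 5% CO2. Five drug concentrations (10-fold or ½-log dilutions from DMSO stocks) applied for 48 h. TCA-fixed (final 10% adherent, 16% suspension), SRB-stained, A515 read. Growth versus time-zero and control wells gave GI50, TGI, LC50.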

DU-145 = test: Antiproliferative activity against human DU145 cells after 48 hrs by sulforhodamine B assay; details: DU-145, 48 h; summary of the method: as §1
OVCAR-5 = test: Antiproliferative activity against human OVCAR5 cells after 48 hrs by sulforhodamine B assay; details: OVCAR-5, 48 h; summary of the method: as §1
NCI/ADR-RES = test: Antiproliferative activity against human NCI/ADR-RES cells after 48 hrs by sulforhodamine B assay; summary of the method: as §1
NCI-H322M = test: Antiproliferative activity against human NCI-H322M cells after 48 hrs by sulforhodamine B assay; summary of the method: as §1
HOP-92 = test: Antiproliferative activity against human HOP92 cells after 48 hrs by sulforhodamine B assay; details: HOP-92, 48 h; summary of the method: as §1
A549 = test: Antiproliferative activity against human A549 cells after 48 hrs by sulforhodamine B assay; details: A549, 48 h; summary of the method: as §1
UACC-62 = test: Antiproliferative activity against human UACC62 cells after 48 hrs by sulforhodamine B assay; details: UACC-62, 48 h
Summary of the method: (§2)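 Cells in RPMI 1640 with 5% FBS and 2 mM L-glutamine were seeded at 5000–40,000/well according to doubling time and preincubated 24 h at 37 °C in 5% CO2. Time-zero plates were TCA-fixed when drug was added. Five 10-fold or ½-log dilutions from DMSO stocks were added for 48 h. After SRB staining, A515 was read and GI50 derived from [(Ti−Tz)/(C−Tz)]×100 = 50.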

SK-MEL-5 = test: Antiproliferative activity against human SK-MEL-5 cells after 48 hrs by sulforhodamine B assay; details: SK-MEL-5, 48 h; summary of the method: as §1
SK-MEL-28 = test: Antiproliferative activity against human SK-MEL-28 cells after 48 hrs by sulforhodamine B assay; details: SK-MEL-28, 48 h; summary of the method: as §1
MDA-MB-435 = test: Antiproliferative activity against human MDA-MB-435 cells after 48 hrs by sulforhodamine B assay; details: MDA-MB-435, 48 h; summary of the method: as §1
Malme-3M = test: Antiproliferative activity against human MALME-3M cells after 48 hrs by sulforhodamine B assay; summary of the method: as §1
RPMI-8226 = test: Antiproliferative activity against human RPMI8226 cells after 48 hrs by sulforhodamine B assay; details: RPMI-8226, 48 h, read-out: pLC50 (the source's name) (converted); summary of the method: as §1
MOLT-4 = test: Antiproliferative activity against human MOLT4 cells after 48 hrs by sulforhodamine B assay; details: MOLT-4, 48 h; summary of the method: as §1
CCRF-CEM = test: Antiproliferative activity against human CCRF-CEM cells after 48 hrs by sulforhodamine B assay; summary of the method: as §1
SW-620 = test: Antiproliferative activity against human SW620 cells after 48 hrs by sulforhodamine B assay; details: SW-620, 48 h; summary of the method: as §2
HCT-15 = test: Antiproliferative activity against human HCT15 cells after 48 hrs by sulforhodamine B assay; details: HCT-15, 48 h; summary of the method: as §1
HT-29 = test: Antiproliferative activity against human HT-29 cells after 48 hrs by sulforhodamine B assay; details: HT-29, 48 h; summary of the method: as §1
HCT-116 = test: Antiproliferative activity against human HCT116 cells after 48 hrs by sulforhodamine B assay; details: HCT-116, 48 h; summary of the method: as §1
[1] = Antiproliferative activity against human HCC2998 cells after 48 hrs by sulforhodamine B assay; details: HCC 2998, 48 h; summary of the method: as §1
COLO 205 = test: Antiproliferative activity against human COLO205 cells after 48 hrs by sulforhodamine B assay; details: COLO 205, 48 h; summary of the method: as §1
SNB-75 = test: Antiproliferative activity against human SNB75 cells after 48 hrs by sulforhodamine B assay; details: SNB-75, 48 h; summary of the method: as §2
SF-295 = test: Antiproliferative activity against human SF295 cells after 48 hrs by sulforhodamine B assay; details: SF-295, 48 h; summary of the method: as §1
T47D = test: Antiproliferative activity against human T47D cells after 48 hrs by sulforhodamine B assay; summary of the method: as §2
MDA-MB-231 = test: Antiproliferative activity against human MDA-MB-231 cells after 48 hrs by sulforhodamine B assay; details: MDA-MB-231, 48 h; summary of the method: as §1
UO-31 = test: Antiproliferative activity against human UO31 cells after 48 hrs by sulforhodamine B assay; details: UO-31, 48 h; summary of the method: as §2
RXF 393 = test: Antiproliferative activity against human RXF393 cells after 48 hrs by sulforhodamine B assay; details: RXF 393, 48 h; summary of the method: as §1
786-0 = test: Antiproliferative activity against human 786-0 cells after 48 hrs by sulforhodamine B assay; details: 786-0, 48 h; summary of the method: as §1

## O=C(CCCn1c(=O)c2sc3ccccc3c2n2nnc(-c3ccccc3)c12)NCCc1c[nH]cn1
SK-OV-3
  GI50: 3.47 µM
  LC50: 66.1 µM
SK-OV-3; read-out: pTGI (converted)
  TGI: 15.5 µM
DU-145
  GI50: 1.55 µM
  LC50: 5.75 µM
DU-145; read-out: pTGI (converted)
  TGI: 2.95 µM
OVCAR-5
  GI50: 1.2 µM
OVCAR-5; read-out: pTGI (converted)
  TGI: 2.75 µM
NCI/ADR-RES
  GI50: 3.24 µM
  LC50: > 100 µM
NCI/ADR-RES; read-out: pTGI (converted)
  TGI: > 100 µM
NCI-H322M
  GI50: 2.24 µM
  LC50: 21.4 µM
NCI-H322M; read-out: pTGI (converted)
  TGI: 5.5 µM
HOP-92
  GI50: 1.86 µM
HOP-92; read-out: pLC50 (the source's name) (converted)
  CC50: > 100 µM
A549
  GI50: 2.09 µM
A549; read-out: pTGI (converted)
  TGI: 4.57 µM
UACC-62
  GI50: 1.91 µM
  LC50 (concentration killing 50% of cells): 6.61 µM
UACC-62; read-out: pTGI (converted)
  TGI: 3.55 µM
SK-MEL-5
  GI50: 1.91 µM
  LC50: 8.91 µM
SK-MEL-5; read-out: pTGI (converted)
  TGI: 4.07 µM
SK-MEL-28
  GI50: 1.74 µM
  LC50: 5.89 µM
SK-MEL-28; read-out: pTGI (converted)
  TGI: 3.24 µM
MDA-MB-435
  GI50: 1.48 µM
  LC50: 6.31 µM
MDA-MB-435; read-out: pTGI (converted)
  TGI: 3.09 µM
Malme-3M
  GI50: 2.51 µM
  LC50: > 100 µM
Malme-3M; read-out: pTGI (converted)
  TGI: 5.5 µM
RPMI-8226
  CC50: > 100 µM
MOLT-4
  GI50: 1.17 µM
CCRF-CEM
  LC50: > 100 µM
CCRF-CEM; read-out: pTGI (converted)
  TGI: > 100 µM
SW-620
  GI50: 0.407 µM
HCT-15
  GI50: 1.26 µM
  LC50: 5.01 µM
HCT-15; read-out: pTGI (converted)
  TGI: 2.51 µM
HT-29
  GI50: 1.35 µM
  LC50: 7.41 µM
HT-29; read-out: pTGI (converted)
  TGI: 3.16 µM
HCT-116
  GI50: 0.339 µM
  LC50: > 100 µM
HCT-116; read-out: pTGI (converted)
  TGI: 1.66 µM
[1]
  GI50: 1.78 µM
  LC50: 9.77 µM
[1]; read-out: pTGI (converted)
  TGI: 4.17 µM
COLO 205
  GI50: 1.1 µM
  LC50: > 100 µM
COLO 205; read-out: pTGI (converted)
  TGI: 4.79 µM
SNB-75
  GI50: 1.86 µM
  LC50 (concentration killing 50% of starting cells): 8.71 µM
SNB-75; read-out: pTGI (converted)
  TGI: 4.07 µM
SF-295
  GI50: 1.7 µM
SF-295; read-out: pTGI (converted)
  TGI: 3.63 µM
T47D
  GI50: 1.41 µM
  LC50: > 100 µM
T47D; read-out: pTGI (converted)
  TGI: 4.47 µM
MDA-MB-231
  GI50: 1.91 µM
  LC50: 6.76 µM
MDA-MB-231; read-out: pTGI (converted)
  TGI: 3.63 µM
UO-31
  GI50: 1.91 µM
UO-31; read-out: pTGI (converted)
  TGI: 3.72 µM
RXF 393
  GI50: 2.51 µM
  LC50: > 100 µM
RXF 393; read-out: pTGI (converted)
  TGI: 5.01 µM
786-0
  GI50: 1.58 µM
786-0; read-out: pTGI (converted)
  TGI: 3.55 µM

Reference: ChEMBL document CHEMBL2346608, “New annelated thieno[2,3-e][1,2,3]triazolo[1,5-a]pyrimidines, with potent anticancer activity, designed through VLAK protocol” (2013)
